# Screening results from PubChem.
# This excerpt belongs to a sample that is enriched for hits.
# RORA inh – blocks the human nuclear receptor RORA; P35398; CHO-K1 Gal4-RORA LBD luciferase reporter, luminescence; inhibition, % at 10 µM; hit rate 0.43% among 65,000;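 active means inhibition above the mean of all tested compounds plus 3 SD, cut at about 52% in these data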
# Target sequence (P35398 whole entry, looked up, the tested form may be a part): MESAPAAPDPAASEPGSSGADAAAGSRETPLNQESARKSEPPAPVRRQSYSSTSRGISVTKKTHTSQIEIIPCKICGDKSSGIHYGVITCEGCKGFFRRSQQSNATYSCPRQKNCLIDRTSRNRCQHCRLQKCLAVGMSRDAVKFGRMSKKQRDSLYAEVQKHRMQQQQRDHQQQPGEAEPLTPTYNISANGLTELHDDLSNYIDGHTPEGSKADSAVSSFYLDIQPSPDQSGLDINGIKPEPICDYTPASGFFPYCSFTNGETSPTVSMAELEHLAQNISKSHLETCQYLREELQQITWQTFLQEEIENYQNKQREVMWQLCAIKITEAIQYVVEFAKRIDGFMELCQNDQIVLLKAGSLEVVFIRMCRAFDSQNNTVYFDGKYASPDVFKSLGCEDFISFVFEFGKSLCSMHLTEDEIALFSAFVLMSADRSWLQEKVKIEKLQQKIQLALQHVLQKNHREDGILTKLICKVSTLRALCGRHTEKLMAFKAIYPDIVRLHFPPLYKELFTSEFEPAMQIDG
#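 Test system: CHO-K1 cells with Gal4-hRORA LBD fusion and pG5-luc reporter / Compound: single concentration per compound, 10 µM final / Schedule: 20 h compound treatment, 37 °C / Signal: luminescence from basal luciferase reporter expression / Read-out: % inhibition / Control set: mock-transfected cells as 100%, +RORA DMSO cells as 0% / Replicates: tested once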
# A number is an active result; i = inactive.
SMILES,RORA inh
CCOC(=O)NCCc1c(C)nc2c(c(C)nn2C(C)(C)C)c1C,i
CCOC(=O)C1CCN(c2ncnc3c2cnn3-c2ccc(Cl)cc2)CC1,66
Cc1csc(NC(=O)CNC(=O)OCc2ccccc2)n1,i
CC(NC(=O)Nc1nnc(C(F)(F)F)s1)(C(F)(F)F)C(F)(F)F,94
CCOC(=O)NC(Nc1nc2ccccc2s1)(C(=O)OCC)C(F)(F)F (stereo unspecified),i
N#Cc1cn(CC(=O)O)c2ccccc12,i
COc1cccc(CNC(=O)CCCNS(=O)(=O)c2cccs2)c1,i
COc1ccc(S(=O)(=O)N(CC(=O)Nc2cc(C)on2)Cc2ccccc2)cc1,i
O=C1CCCN1CN(C(=O)c1ccc2c(c1)OCO2)c1ccc(F)cc1,i
COc1cccc(N2CCN(c3ncnc4c3[nH]c3ccc(F)cc34)CC2C)c1 (stereo unspecified),95
Cc1nc(SCC(=O)Nc2ccc(C)c(F)c2)c2oc3ccccc3c2n1,i
CC(C)(C)NC(=O)CSc1nnc(NC(=O)CCn2cnc3ccccc3c2=O)s1,i
CC(=O)c1c(C)[nH]c(C(=O)OCCCCN2C(=O)c3ccccc3C2=O)c1C,77.7
CC(C)(C)c1ccc(S(=O)(=O)N2CCCC2C(=O)NC2=NCCS2)cc1 (stereo unspecified),i
Cc1[nH]c2ccc(-c3nnc(SCC(=O)c4ccccc4F)o3)cc2c1C,i
COc1cccc(-c2cc(C(F)(F)F)nc(NCc3ccco3)n2)c1,i
Nc1nc(N)c2sc3nc4c(cc3c2n1)CCC4,i
C=CCOC(=O)c1sc(NC(=O)c2ccco2)nc1C,i
O=C(c1ccccc1)C(CCC(CN1CCOCC1)C(=O)c1ccccc1)CN1CCOCC1 (stereo unspecified),56
COc1cc(C2C3C(C)N(C)C(=O)N(C)C3N(C)C(=O)N2C)ccc1O (stereo unspecified),i
CCn1cc(C(=O)Nc2cc3c(cc2NC(C)=O)OCCO3)c(=O)c2ccc(C)nc21,i
c1ccc(CCc2nc(-c3ccccn3)no2)cc1,i
CC1CCN(C(=O)CN2C(=O)C(C)(C)Oc3ccc(C(=O)NC4CCCC4)cc32)CC1,i
CN(C)c1ccc(-c2nn3c(-c4ccccc4Cl)nnc3s2)cc1,i
CCn1c(SCC(=O)Nc2cccc(NC(C)=O)c2)nnc1C(C)C,i
SMILES,RORA inh
O=C(Nc1ccc(Cl)cn1)c1cccc(F)c1,i
Cc1cc2c(cc(C(=O)OCC(=O)NCc3cccs3)n2C(C)C)o1,i
COc1ccc(-c2noc(-c3ccccc3Cl)n2)cc1OC,i
CCN(CC)C(=O)N1CCC(NC(=O)c2ccccc2)CC1,i
COc1ccccc1-c1cc(C(F)(F)F)nc(S(=O)(=O)CCCC(=O)NC(C)C)n1,57
O=C(Nc1cccc(Br)c1)c1cc2ccccc2o1,i
CCOc1ccc(C(=O)N2CCCC2C(=O)O)cc1 (stereo unspecified),i
c1cncc(Oc2cccc(Oc3cccnc3)c2)c1,i
CCCN1C=CC(=C2C(=O)c3ccccc3C2=O)C=C1,91
Cc1oc(-c2ccccc2F)nc1CN1CCC(C(=O)NCc2cccs2)CC1,i
Cc1csc(=N)n1-c1ccc(Cl)cc1,i
Cc1ccc(NC(=O)NC2(C(=O)NCc3ccco3)CCCCC2)cc1,i
CC1CC(C)CN(c2ncnc3c2cnn3-c2ccc(Cl)cc2)C1 (stereo unspecified),i
CCOC(=O)N1CCC(N2Cc3cccc(C(=O)N4CC(C)CC(C)C4)c3C2=O)CC1 (stereo unspecified),i
Cc1cc(Nc2ccc(C)c(C)c2)n2nc(C)nc2n1,i
CC1CCCN(c2ncnc3c2cnn3-c2ccccc2)C1 (stereo unspecified),57
c1ccc(CN2CCN(c3nc(-c4ccccc4)nc(-n4ccnc4)n3)CC2)cc1,i
CC1CCCCC1NS(=O)(=O)c1ccc(S(=O)(=O)NCc2ccncc2)cc1 (stereo unspecified),69.2
COC(=O)c1ccc(CSc2nc3scc(-c4cccs4)c3c(=O)[nH]2)o1,i
O=C(CN(C1CCCCC1)S(=O)(=O)c1ccc(Cl)cc1)NCCCO,i
COc1ccc(C(=O)c2ccccc2)c(O)c1,i
CCOC(=O)c1ccccc1NC(=O)CSc1nnnn1C1CCCCC1,i
CCOC(=O)c1sc(C)c(C(=O)NCCCN2CCOCC2)c1N,i
COc1ccc(S(=O)(=O)N2CCC(n3cnc4cc(C(F)(F)F)ccc43)CC2)cc1,i
NC(=O)CS(=O)(=O)c1nc2ccccc2n1Cc1ccccc1F,i
SMILES,RORA inh
O=C(Nc1ccc2c(c1)ncn2C1CCCCC1)c1ccco1,i
COc1ccc(-c2cc3nc4n(c(=O)c3s2)CCC4)cc1,71.4
c1ccc(N=P(N2CCOCC2)(N2CCOCC2)N2CCOCC2)cc1,i
Cc1ccccc1Cn1ccc(NC(=O)c2onc(C)c2Cl)n1,i
CCOC(=O)N1CCN(C(=O)c2cccc(-n3c(=S)[nH]c4cc(Cl)ccc4c3=O)c2)CC1,i
Clc1ccc(C2=Nn3c(nnc3-c3n[nH]c4c3CCC4)SC2)cc1,i
CNc1sc(C(=O)c2cccs2)c(N)c1-c1nc2ccccc2s1,i
CC(C)CCn1nnnc1C(c1ccc(F)cc1)N1CCN(C(=O)c2ccco2)CC1 (stereo unspecified),i
Cc1cccc2cc3c(nc12)SC(=NCC1CCCO1)N(Cc1ccco1)C3 (stereo unspecified),55
CCOc1ccc(-c2cc(CCCC(=O)Nc3cccc(OC)c3)no2)cc1,i
O=S1(=O)C=C(Sc2nc3cc(Cl)ccc3o2)c2ccccc21,75.3
O=C1CCCN1CC(CN1CCOCC1)Sc1nc2ccccc2c(=O)n1-c1ccccc1 (stereo unspecified),i
Cc1ccc2[nH]c3c(N4CCCCCC4)ncnc3c2c1,77.7
C=C(C)Cn1c(N2CC(C)CC(C)C2)nc2c1c(=O)[nH]c(=O)n2C (stereo unspecified),i
COc1ccc(C2C(C(=O)O)CC(=O)N2C2CCCCC2)cc1 (stereo unspecified),i
CCOc1ccc2oc(-c3ccccc3)c(C(=O)O)c2c1,i
Cc1ccc(Sc2oc(/C=N/n3cnnc3)cc2Br)cc1,i
COc1ccc(OC)c(N/C(C)=C/C(=O)c2ccc(C)o2)c1,i
N#CNC1=NCN(Cc2ccccc2)CN1,i
CC(C)OC(=O)CSc1nnnn1-c1ccc2c(c1)OCCO2,i
c1ccc(-n2ncc3c(NCC4CCCO4)ncnc32)cc1 (stereo unspecified),i
COc1ccccc1-c1nnc2sc(-c3ccc(N(C)C)cc3)nn12,57
O=C(O)c1ccc(COc2ccc(CO)cc2Cl)cc1,i
O=C(CSc1nnc(-c2ccccc2Cl)o1)N1CCCCC1,i
COc1ccc(Cl)cc1NC(=O)CN(C1CCCCC1)S(C)(=O)=O,i
SMILES,RORA inh
Cc1noc(C)c1COC(=O)c1cccc(S(=O)(=O)N2c3ccccc3CC2C)c1 (stereo unspecified),i
COc1cccc2c1C(=O)c1c(O)c3c(c(O)c1C2=O)C[C@@](O)(C(C)=O)C[C@@H]3O[C@H]1C[C@H](N)[C@H](O)[C@H](C)O1,78
COc1cc(NC(=O)Cn2c(-c3cncs3)nc3ccccc32)cc(OC)c1OC,i
Cc1noc(C)c1COC(=O)CCc1nc2ccccc2c(=O)[nH]1,i
COC(=O)c1cc(Br)c(=O)n(-c2ccc(OC)cc2)c1,i
CC(C)NCC(O)Cn1c2c(c3ccccc31)CCc1c-2cnn1-c1ccccc1 (stereo unspecified),68.5
O=C(CN(Cc1ccco1)C(=O)CNS(=O)(=O)c1ccc(Cl)cc1)NCc1ccc(F)cc1,i
COC(=O)c1c(-c2cccs2)csc1NC(=O)c1cccnc1,i
CCCC(C(=O)NCc1ccc(OC)cc1)N(Cc1ccco1)C(=O)c1snc(C(N)=O)c1N (stereo unspecified),i
Cc1cc(-n2c(C)cc(C(=O)CSc3ncnc4ccccc34)c2C)no1,64
